Laboratory results reported in ChEMBL document CHEMBL2203171, “The use of small molecule probes to study spatially separated stimulus-induced signaling pathways” (Bioorg Med Chem Lett, 2012).
Activity calls are given as the source filed them. No cut-off for these calls is given here.

Key:
[1] = biological target: T1, Inhibitor of nuclear factor kappa-B kinase subunit beta (Mus musculus) (UniProt O88351); test: Inhibition of IKKbeta in C57BL/6 mouse BMDM cells assessed as inhibition of TNFalpha-induced IkappaBalpha phosphorylation at 50 uM up to 90 mins by Western blot analysis; assay type: cell-based
T1 sequence (whole entry): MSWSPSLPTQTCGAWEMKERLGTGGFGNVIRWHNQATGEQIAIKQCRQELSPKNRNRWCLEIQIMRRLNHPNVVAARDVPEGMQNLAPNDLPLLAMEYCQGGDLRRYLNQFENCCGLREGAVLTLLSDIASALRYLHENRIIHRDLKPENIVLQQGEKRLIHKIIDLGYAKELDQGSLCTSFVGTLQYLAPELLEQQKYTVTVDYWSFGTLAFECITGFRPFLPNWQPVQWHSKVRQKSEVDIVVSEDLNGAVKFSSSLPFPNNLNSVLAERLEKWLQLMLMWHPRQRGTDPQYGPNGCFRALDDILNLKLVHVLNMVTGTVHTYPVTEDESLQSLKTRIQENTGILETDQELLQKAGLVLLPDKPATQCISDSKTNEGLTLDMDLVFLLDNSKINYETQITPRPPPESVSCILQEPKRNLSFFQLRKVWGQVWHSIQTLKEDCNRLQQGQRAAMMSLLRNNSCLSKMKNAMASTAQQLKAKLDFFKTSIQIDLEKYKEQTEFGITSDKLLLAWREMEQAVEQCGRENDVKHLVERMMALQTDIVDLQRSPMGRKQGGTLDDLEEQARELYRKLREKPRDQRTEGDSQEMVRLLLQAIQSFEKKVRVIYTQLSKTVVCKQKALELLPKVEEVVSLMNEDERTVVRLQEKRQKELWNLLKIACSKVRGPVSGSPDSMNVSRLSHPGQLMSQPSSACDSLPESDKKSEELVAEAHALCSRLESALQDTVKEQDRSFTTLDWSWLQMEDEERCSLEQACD

[2] = biological target: T2, Interleukin-1 receptor type 1 (Mus musculus) (UniProt P13504); test: Inhibition of MyD88 recruitment to IL-1R in C57BL/6 mouse BMDM cells assessed as inhibition of IL-1-induced IkappaBalpha phosphorylation up to 90 mins by Western blot analysis; assay type: cell-based
T2 sequence (whole entry): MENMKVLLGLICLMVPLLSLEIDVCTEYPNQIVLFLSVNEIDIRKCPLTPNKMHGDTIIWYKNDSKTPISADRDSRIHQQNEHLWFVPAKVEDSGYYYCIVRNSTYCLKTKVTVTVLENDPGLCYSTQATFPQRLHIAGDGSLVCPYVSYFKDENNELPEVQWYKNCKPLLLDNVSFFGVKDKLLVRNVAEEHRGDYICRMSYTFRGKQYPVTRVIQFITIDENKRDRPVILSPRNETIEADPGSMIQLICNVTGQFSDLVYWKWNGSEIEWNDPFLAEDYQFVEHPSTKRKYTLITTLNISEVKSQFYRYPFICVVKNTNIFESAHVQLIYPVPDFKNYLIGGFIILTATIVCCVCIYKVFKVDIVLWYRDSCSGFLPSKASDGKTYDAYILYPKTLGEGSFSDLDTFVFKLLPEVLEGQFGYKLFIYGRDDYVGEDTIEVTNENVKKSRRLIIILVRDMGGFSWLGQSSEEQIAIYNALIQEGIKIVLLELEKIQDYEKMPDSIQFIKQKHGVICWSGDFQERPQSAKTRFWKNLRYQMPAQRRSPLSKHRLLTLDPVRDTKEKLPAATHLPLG
In short: (§1)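 Bone marrow macrophages from C57BL/6 mice, grown in 70% growth medium (DMEM, 10% FBS) plus 30% L929-conditioned medium and given fresh medium 12-14 h before stimulation. Stimuli: IL-1 40 ng/ml, HKSA ~10^8 cfu/ml, pI:pC 50 μg/ml or CpG 10 μg/ml, ± compound at 10 μM (final) added from a 200x DMSO stock. IκBα and p38 profiled by immunoblot. Three independent experiments, quantitated and normalized.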

[3] = biological target: T3, Toll-like receptor 3 (Mus musculus) (UniProt Q99MB1); test: Inhibition of TRIF recruitment to TLR3 in C57BL/6 mouse BMDM cells assessed as inhibition of pI:pC-induced p38 MAPK activity up to 90 mins; assay type: cell-based; in short: as §1
T3 sequence (whole entry): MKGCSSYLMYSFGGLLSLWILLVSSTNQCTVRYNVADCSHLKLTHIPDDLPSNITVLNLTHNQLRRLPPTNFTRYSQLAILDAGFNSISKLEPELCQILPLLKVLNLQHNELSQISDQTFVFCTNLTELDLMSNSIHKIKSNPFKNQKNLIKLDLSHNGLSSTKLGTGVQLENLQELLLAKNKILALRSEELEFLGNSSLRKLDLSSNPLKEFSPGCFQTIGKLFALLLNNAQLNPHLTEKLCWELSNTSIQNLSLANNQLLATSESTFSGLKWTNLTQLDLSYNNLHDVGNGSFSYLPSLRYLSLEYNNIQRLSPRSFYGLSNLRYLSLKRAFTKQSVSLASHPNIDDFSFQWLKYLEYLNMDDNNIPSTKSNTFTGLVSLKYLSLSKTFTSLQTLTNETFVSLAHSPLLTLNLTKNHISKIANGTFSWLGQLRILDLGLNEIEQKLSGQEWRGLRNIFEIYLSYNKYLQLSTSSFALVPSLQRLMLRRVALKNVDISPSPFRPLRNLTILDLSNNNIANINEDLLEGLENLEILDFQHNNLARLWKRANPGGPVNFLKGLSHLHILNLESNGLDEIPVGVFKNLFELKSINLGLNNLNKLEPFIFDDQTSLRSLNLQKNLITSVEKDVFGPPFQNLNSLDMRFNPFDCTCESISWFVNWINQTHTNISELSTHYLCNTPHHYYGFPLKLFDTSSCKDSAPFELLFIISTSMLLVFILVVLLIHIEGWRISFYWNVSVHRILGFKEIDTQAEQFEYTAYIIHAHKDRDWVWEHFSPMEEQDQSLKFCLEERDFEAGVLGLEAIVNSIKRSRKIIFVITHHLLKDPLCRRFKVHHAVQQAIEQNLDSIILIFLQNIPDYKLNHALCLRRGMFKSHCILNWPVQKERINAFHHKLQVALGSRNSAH

[4] = biological target: T1, Inhibitor of nuclear factor kappa-B kinase subunit beta (Mus musculus); test: Inhibition of IKKbeta in C57BL/6 mouse BMDM cells assessed as inhibition of TNFalpha-induced IkappaBalpha phosphorylation at 25 uM by Western blot analysis
[5] = biological target: T2, Interleukin-1 receptor type 1 (Mus musculus); test: Inhibition of MyD88 recruitment to IL-1R in C57BL/6 mouse BMDM cells assessed as inhibition of IL1-induced p38 MAPK activity up to 90 mins; assay type: cell-based; in short: as §1
[6] = biological target: T1, Inhibitor of nuclear factor kappa-B kinase subunit beta (Mus musculus); test: Inhibition of IKKbeta in C57BL/6 mouse BMDM cells assessed as inhibition of TNFalpha-induced MCP1 […] at 25 uM by Northern blot analysis; assay type: cell-based
[7] = biological target: MAP kinase p38 (Mus musculus) (UniProt P47811+O08911+Q9WUI1+Q9Z1B7); test: Inhibition of MAPK p38 in C57BL/6 mouse BMDM cells assessed as inhibition of LPS-induced phosphorylation at 50 uM up to 90 mins by Western blot analysis; assay type: cell-based

inhibition [1]: inactive
inhibition [2]: Active
inhibition [3]: inactive
inhibition [4]: inactive
inhibition [5]: inactive
inhibition [6]: inactive
inhibition [7]: inactive
SMILES: O=C(CCCCCN1C(=O)C=CC1=O)Oc1ccc2cc(C(C(=O)NCc3ccccc3)N(C(=O)Cc3ccc4c(c3)OCO4)C3CC3)ccc2c1 (configuration not stated)
